Experimental data: ChEMBL document CHEMBL1667862, “Chisopanins A-K, 11 new protolimonoids from Chisocheton paniculatus and their anti-inflammatory activities” (Bioorg Med Chem, 2011)

Columns and labels:
RAW264.7 [1] = assay: Antiinflammatory activity in mouse RAW264.7 cells assessed as inhibition of LPS-induced TNFalpha production treated 2 hrs before LPS challenge measured after 24 hrs by ELISA; format: functional, cell-based; conditions: in the assay text read “measured after 18 hrs” for “measured after 24 hrs”
Method in brief: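 RAW 264.7 cells (RPMI 1640, 10% heat-inactivated FBS, 37 °C, 5% CO2) seeded in 24-well plates, grown 24 h, then exposed to compounds (100, 50, 25, 12.5, 6.25 µM) and LPS as for the nitrite assay. TNF-α in medium measured by mouse ELISA kit. Data as mean ± SD.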

RAW264.7 [2] = assay: Antiinflammatory activity in mouse RAW264.7 cells assessed as inhibition of LPS-induced nitric oxide production treated 2 hrs before LPS challenge measured after 18 hrs by griess reaction; format: functional, cell-based
Method in brief: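 RAW 264.7 cells seeded at 1 × 10^5 per well in 24-well plates in RPMI 1640 with 10% heat-inactivated FBS, grown 24 h. Pretreated 2 h with compounds (40, 20, 10, 5, 2.5 µM; DMSO ≤0.1% final), then stimulated with LPS 2 µg/mL for 18 h. Nitrite measured. Mean ± SD.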

Row | IC50 (RAW264.7 [1]) | IC50 (RAW264.7 [2]) | SMILES
1 | > 100 µM | 8.9 µM | CO[C@H]1O[C@@H]([C@H](O)C(C)(C)O)C[C@H]1[C@H]1CC=C2[C@]3(C)[C@H](O)C[C@H]4C(C)(C)[C@H](OC(C)=O)CC[C@]4(C)[C@H]3CC[C@]21C [CHISIAMOL E]
2 | 47.4 µM | 33.4 µM | CC(=O)O[C@@H]1CC[C@]2(C)[C@H]3CC[C@]4(C)C(=CC[C@H]4C4=CC(C(O)C(C)(C)O)OC4=O)[C@]3(C)[C@H](O)C[C@H]2C1(C)C (stereo partly specified) [CHISOPANIN K]
3 | > 100 µM | 12.3 µM | CCOC(C)(C)[C@@H](O)[C@H]1C[C@@H]([C@H]2CC=C3[C@]4(C)[C@H](O)C[C@H]5C(C)(C)[C@H](OC(C)=O)CC[C@]5(C)[C@H]4CC[C@]32C)[C@@H](OC)O1 [CHISOPANIN J]
4 | 30.7 µM | 7.9 µM | CC(=O)O[C@@H]1CC[C@]2(C)[C@H]3CC[C@]4(C)C(=CC[C@@H]4[C@H]4CO[C@](O)(C(C)(C)O)[C@H](O)C4)[C@]3(C)[C@H](O)C[C@H]2C1(C)C [CHISOPANIN B]
5 | > 100 µM | 8.7 µM | CC(=O)O[C@@H]1CC[C@]2(C)[C@H]3CC[C@]4(C)C(=CC[C@@H]4[C@H]4COC(C)(C)[C@@H](O)[C@H](O)C4)[C@]3(C)[C@H](OC(C)=O)C[C@H]2C1(C)C [CHISIAMOL C]
6 | 73.5 µM | > 50 µM | CC(=O)O[C@@H]1CC[C@]2(C)[C@H]3CC[C@]4(C)C(=CC[C@@H]4[C@H]4CO[C@H](C(C)(C)O)[C@H](O)C4)[C@]3(C)[C@H](O)C[C@H]2C1(C)C

The remaining lines, values behind:

Row | SMILES | IC50 (RAW264.7 [1]) | IC50 (RAW264.7 [2])
7 | C[C@@H]1C[C@H]2[C@@H]3CCC4=CC(=O)C=C[C@]4(C)[C@@]3(F)[C@@H](O)C[C@]2(C)[C@@]1(O)C(=O)CO [DEXAMETHASONE] |  | 0.86 µM
8 | O=c1c(-c2ccc(O)cc2)coc2cc(O)cc(O)c12 [GENISTEIN] | 19.1 µM | 
9 | CCOC(C)(C)[C@@H](O)[C@H]1C[C@@H]([C@H]2CC=C3[C@]4(C)[C@H](O)C[C@H]5C(C)(C)[C@H](OC(C)=O)CC[C@]5(C)[C@H]4CC[C@]32C)[C@H](OC)O1 [CHISOPANIN I] | > 100 µM | 5.3 µM
10 | CO[C@H]1O[C@@H]([C@H](O)C(C)(C)OC)C[C@H]1[C@H]1CC=C2[C@]3(C)[C@H](O)C[C@H]4C(C)(C)[C@H](OC(C)=O)CC[C@]4(C)[C@H]3CC[C@]21C [CHISOPANIN F] | > 100 µM | 6.9 µM
11 | C=C(C)[C@@H](O)[C@H]1C[C@@H]([C@H]2CC=C3[C@]4(C)[C@H](O)C[C@H]5C(C)(C)[C@H](OC(C)=O)CC[C@]5(C)[C@H]4CC[C@]32C)[C@H](OCC)O1 [CHISOPANIN D] | > 100 µM | > 50 µM
12 | CO[C@@H]1O[C@@H]([C@H](O)C(C)(C)OC)C[C@H]1[C@H]1CC=C2[C@]3(C)[C@H](O)C[C@H]4C(C)(C)[C@H](OC(C)=O)CC[C@]4(C)[C@H]3CC[C@]21C [CHISOPANIN E] | > 100 µM | 6.2 µM
13 | CO[C@@H]1O[C@@H]([C@H](O)C(C)(C)O)C[C@H]1[C@H]1CC[C@]2(C)C3=CC[C@H]4C(C)(C)C(=O)CC[C@]4(C)[C@H]3CC[C@@]12C | 54.6 µM | 29.4 µM
14 | CC(=O)O[C@@H]1CC[C@]2(C)[C@H]3CC[C@]4(C)C(=CC[C@@H]4[C@H]4CO[C@](O)(C(C)(C)O)[C@H](O)C4)[C@]3(C)[C@H](OC(C)=O)C[C@H]2C1(C)C [CHISOPANIN A] | 26.9 µM | 5.4 µM
15 | CC(=O)O[C@@H]1CC[C@]2(C)[C@H]3CC[C@]4(C)C(=CC[C@@H]4[C@H]4COC(C)(C)[C@@H](O)[C@H](O)C4)[C@]3(C)[C@H](O)C[C@H]2C1(C)C [CHISIAMOL B] | > 100 µM | 16.5 µM
16 | CO[C@@H]1O[C@@H]([C@H](O)C(C)(C)O)C[C@H]1[C@H]1CC=C2[C@]3(C)[C@H](O)C[C@H]4C(C)(C)[C@H](OC(C)=O)CC[C@]4(C)[C@H]3CC[C@]21C [CHISIAMOL D] | > 100 µM | 6.5 µM
17 | C=C(C)[C@@H](O)[C@H]1C[C@@H]([C@H]2CC=C3[C@]4(C)[C@H](O)C[C@H]5C(C)(C)[C@H](OC(C)=O)CC[C@]5(C)[C@H]4CC[C@]32C)[C@H](OC)O1 [CHISOPANIN C] | > 100 µM | 40 µM
18 | CCO[C@H]1O[C@@H]([C@H](O)C(C)(C)O)C[C@H]1[C@H]1CC=C2[C@]3(C)[C@H](O)C[C@H]4C(C)(C)[C@H](OC(C)=O)CC[C@]4(C)[C@H]3CC[C@]21C [CHISOPANIN H] | > 100 µM | > 50 µM
19 | CCO[C@@H]1O[C@@H]([C@H](O)C(C)(C)O)C[C@H]1[C@H]1CC=C2[C@]3(C)[C@H](O)C[C@H]4C(C)(C)[C@H](OC(C)=O)CC[C@]4(C)[C@H]3CC[C@]21C [CHISOPANIN G] | > 100 µM | 5.4 µM
